SR-BI HDL uptake: mouse SR-BI HDL lipid transfer inhibition; inhibition, % at 12.5 µM; 0.96% of 320,000 active; Q61009; ldlA[mSR-BI] CHO cells, DiI-HDL uptake fluorescence, 3 h;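 active = mean replicate inhibition of at least 70% and a set share of replicates each scoring 70 or more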;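 also: 0% = median of neutral control wells and 100% = median of positive control wells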
Target sequence (Q61009 whole entry, looked up): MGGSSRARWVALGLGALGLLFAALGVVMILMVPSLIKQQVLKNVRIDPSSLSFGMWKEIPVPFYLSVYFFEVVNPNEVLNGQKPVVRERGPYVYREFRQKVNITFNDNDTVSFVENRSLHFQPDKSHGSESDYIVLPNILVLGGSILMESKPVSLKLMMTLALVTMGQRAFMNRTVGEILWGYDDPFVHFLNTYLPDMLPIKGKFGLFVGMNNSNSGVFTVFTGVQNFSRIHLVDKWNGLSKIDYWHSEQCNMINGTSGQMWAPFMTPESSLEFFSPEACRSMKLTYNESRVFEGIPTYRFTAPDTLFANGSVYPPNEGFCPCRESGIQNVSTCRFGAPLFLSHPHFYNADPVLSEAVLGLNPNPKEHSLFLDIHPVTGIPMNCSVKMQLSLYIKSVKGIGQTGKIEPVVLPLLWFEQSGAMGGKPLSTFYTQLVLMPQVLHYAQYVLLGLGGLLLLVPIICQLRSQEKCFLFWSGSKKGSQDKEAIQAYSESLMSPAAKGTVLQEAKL
CaV13 FRET inh: Primary screen for inhibitors of IQ motif and Ca2+-dependent inactivation inhibitor domain binding in CACNA1D, Förster resonance energy transfer in living cells, … | HEK cells, CFP/YFP FRET ICDI-IQ, plate reader, 10 min; percent FRET-ratio fall versus neutral wells | inhibition, % at 12.3 µM | 0.098% of 340,000 active | AID 743397;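 active = mean replicate inhibition of at least 30% and at least 1% of replicates passing that level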;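 also: 0% = median of the neutral control wells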
Efflux pump mplx: inhibitors of Candida antifungal efflux pumps expressed in yeast | S. cerevisiae Candida pump triplex, Nile Red efflux | inhibition, % at 10 µM | 0.44% of 330,000 active;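 active = plate passing quality check with inhibition over a set limit, or well fluorescence over plate mean plus 4 SD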;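 also: Nile Red retained in pooled yeast measured as flow cytometry median fluorescence; 0% = buffer negative control and 100% = Enniatin B positive control; higher means more Nile Red kept so more efflux inhibition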
SR-BI DiI-HDL act: SR-BI HDL lipid transfer activation. activation, % at 12.5 µM. AID 504775. CHO ldlA[mSR-BI] cells, DiI-HDL uptake fluorescence, 3 h; 100 = double the neutral-control signal. 0.096% of 320,000 active;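 active = mean replicate activation of at least 60% and every replicate at or above 60%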;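 also: 0% = median plate neutral-control signal and 100% = twice that signal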
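System: CHO ldlA[mSR-BI] cells / Medium: HEPES-buffered (25 mM, pH 7.4) F12 plus 0.5% BSA / Probe or stimulus: labelled HDL, 10 µg/mL / Doses: single compound concentration, delivered by pin transfer / Schedule: 3 h, 37 °C / Measured by: DiI fluorescence, bottom read / Measure: cell-associated DiI fluorescence as measure of HDL uptake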
FN deposit inh: fibronectin deposition inhibition. AH1F fibroblasts, Alexa488-fibronectin deposition fluorescence, overnight. inhibition, % at 12.6 µM. 0.086% of 350,000 active;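 active = mean inhibition across replicates of 30% or more, regardless of how many single replicates reach that level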;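 also: positive control wells lacked labelled fibronectin entirely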
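test system = AH1F fibroblasts assembling fluorescent fibronectin matrix | quantity = 10000 AH1F cells per well | buffer or medium = DMEM plus 2% serum, read in PBS | doses = single dose, pinned | incubation = 1 h cell attachment, overnight exposure to compound and label | detection = fluorescence at 485 nm excitation, 525 nm emission | read-out basis = inhibition from reduced deposited-fibronectin fluorescence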
Yeast cmpd fluor: counter-screen for efflux pump inhibitors: compound fluorescence. shares compounds with Efflux pump mplx. S. cerevisiae AD/pABC3, flow cytometry. fluorescence ratio to DMSO, % at 10 µM. 4% of 1,700 active. AID 588517;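 active = fluorescence ratio to DMSO above its plate's cutoff, the plate mean ratio plus 5 SD, cut at about 210% in these data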;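 also: unstained yeast with no Nile Red so the signal is compound autofluorescence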
CaMdr1 efflux inh: blocks the Candida albicans Mdr1 efflux pump in yeast; 1% of 1,700 active; shares compounds with Efflux pump mplx; AID 588518; inhibition, % at 10 µM; S. cerevisiae AD/CaMDR1, Nile Red efflux, flow cytometry; in the data active = inhibition above about 26%;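 also: 0% = DMSO vehicle and 100% = reference inhibitor; higher means more Nile Red retained so more efflux inhibition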
CaCdr2 efflux inh: blocks the Candida albicans Cdr2 efflux pump in yeast | shares compounds with Efflux pump mplx | S. cerevisiae AD/CaCDR2, Nile Red retention, flow cytometry | Nile Red retention ratio vs DMSO, % at 10 µM | 4% of 1,700 active | AID 588520; in the data active = Nile Red retention ratio vs DMSO above about 190%;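 also: higher ratio means more blocking of Cdr2 efflux of the dye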
CaCdr1 efflux inh: inhibitors of Candida albicans Cdr1 efflux pump; shares compounds with Efflux pump mplx; S. cerevisiae AD/CaCDR1, Nile Red efflux, flow cytometry; inhibition, % at 10 µM; 1% of 1,700 active; AID 588522;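 active = inhibition above the screen-wide mean plus twice its standard deviation, cut at about 32% in these data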
Starred values were filed as active, the others as inactive; · = no result given; + = active, no number. Sampled rows, rich in hits. Any-hit rate of the full collection: about 1.2%.

SMILES	SR-BI HDL uptake	CaV13 FRET inh	Efflux pump mplx	SR-BI DiI-HDL act	FN deposit inh	Yeast cmpd fluor	CaMdr1 efflux inh	CaCdr2 efflux inh	CaCdr1 efflux inh
O=C1CCN(Cc2ccc(Cl)cc2)N1	·	-4	2.1*	·	2	98	0	90	0
COc1ccc(-c2cc(C3CC3)nc(SCC(=O)c3cccs3)c2C#N)cc1	66	-6	0	-66	3	·	·	·	·
CCNC(=O)Nc1ccc2c(c1)C(=O)N(C)[C@@H]1CC[C@@H](CC(=O)NCC3CCCCC3)O[C@@H]1CO2	·	·	·	·	-1	·	·	·	·
Cc1ccccc1COn1nnc2ccc(S(=O)(=O)N3CCOCC3)cc21	-11	-6	0	11	6	·	·	·	·
COCCNC(=S)N1CCc2cc(OC)c(OC)cc2C1COc1ccc(F)cc1 (configuration not stated)	62	-6	0	-62	·	·	·	·	·
Cc1cc(C)c2c(n1)sc1c(-c3ccccc3)c(C#N)c(N)nc12	50	-3	18*	-50	-18	107	0	103	0
O=C(NC1CCCc2c1cnn2-c1ccccc1F)c1ccccn1 (configuration not stated)	-16	-16	0	16	7	106	0	105	0
N=c1oc2cc(O)ccc2cc1C(=O)Nc1ccccn1	·	·	0	·	·	·	·	·	·
C[C@@H]1CN([C@@H](C)CO)C(=O)CCCn2nncc2CO[C@H]1CN(C)Cc1ccccc1O	·	·	·	·	-1	·	·	·	·
CCCc1nn2c(=O)cc(CSCC(=O)Nc3ccc(F)cc3)nc2s1	-7	-15	1.9*	7	3	100	0	100	0
c1ccc2nc3c(nc2c1)OCC1CCCCN31 (configuration not stated)	-8	-18	0.8*	8	2	95	0	96	0
Cc1cc(C)c2nc3sc(=Cc4ccc(-c5ccccc5C(=O)O)o4)c(=O)n3c2c1	·	-5	·	·	15	·	·	·	·
COc1ccc(OC)c(-c2nc(C(N)=O)c3[nH]c(=O)n(-c4ccc(F)cc4)c3n2)c1	-8	-5	0	12	-5	80	0	89	0
CC(=O)N/C(=C\c1ccccc1)C(=O)OCc1ccccc1	9	-5	1.5*	-9	-1	97	0	110	0
COc1ccc(-c2cc(C(=O)NCCN3CCOCC3)c3ccccc3n2)c(OC)c1	47	-5	0	-47	-3	86	-1	99	0
CCCCCn1c(=O)[nH]c2cc(C(=O)Nc3ccc(OC)cc3)ccc2c1=O	13	·	0	-13	·	·	·	·	·
CCCN(C)C[C@@H]1Oc2cc(C#Cc3ccc(F)cc3)ccc2S(=O)(=O)N([C@@H](C)CO)C[C@@H]1C	·	·	·	·	-1	·	·	·	·
Cc1ccc(N2CCN(C(=O)C3CCCN(c4ncnc5c4nc4n5CCCCC4)C3)CC2)c(C)c1 (configuration not stated)	16	-3	0	-16	-3	·	·	·	·
COC(=O)Nc1nc(-c2ccccc2)c(C(=O)c2ccc(Cl)cc2)s1	-3	·	0	3	·	·	·	·	·
CO[C@H]1CN(C)C(=O)c2cc(NC(=O)Nc3ccc(Cl)c(Cl)c3)ccc2OC[C@@H](C)NC[C@H]1C	·	·	·	·	-7	·	·	·	·
COc1ccc(CCC(=O)Nc2cc(S(=O)(=O)N3CCCCC3)ccc2N(C)C)cc1	13	-3	1.1*	-13	-3	103	0	93	0
COCCCNc1nc2c(-c3ccc(C)cc3)nnn2c2ccccc12	52	-5	0	-52	-3	·	·	·	·
O=C(C[C@H]1CC[C@H]2[C@@H](COC[C@H](O)CN2C(=O)Nc2ccccc2)O1)NCCc1ccncc1	·	·	·	·	0	·	·	·	·
Cc1cccc(N2CCN(S(=O)(=O)c3cccc4nonc34)CC2)c1C	-17	-10	0	17	·	·	·	·	·
O=c1/c(=C/c2ccco2)sc2nc(-c3ccccc3Br)nn12	11	-2	0	-11	-7	99	0	99	0
SMILES	SR-BI HDL uptake	CaV13 FRET inh	Efflux pump mplx	SR-BI DiI-HDL act	FN deposit inh	Yeast cmpd fluor	CaMdr1 efflux inh	CaCdr2 efflux inh	CaCdr1 efflux inh
O=C(COC(=O)c1cc(Cl)ccc1Cl)NCCN1C(=O)CSC1=O	-3	-2	32*	3	14	95	0	101	0
C/C=C/c1ccc([C@H]2[C@@H](CN(C)C(=O)C3CC3)N(C(=O)CC)[C@H]2CO)cc1	·	·	·	·	4	·	·	·	·
Cc1ccc(C)c(-c2cc(C(=O)Nc3sc(C)c(C)c3C(N)=O)c3ccccc3n2)c1	56	-8	0	-56	·	98	0	104	0
COCC1CCN(C(=O)c2cc(COc3ccc(OC)c4ccccc34)on2)C1 (configuration not stated)	23	-2	7.2*	-23	5	105	0	112	0
COc1ccc(OC)c(NC(=O)CSc2nc3ccccc3c(=O)n2CCNC(C)=O)c1	3	-5	0.6*	-3	1	101	0	98	0
COc1ccc(CN2C[C@H](O)COC[C@H]3O[C@@H](CC(=O)N4CCc5ccccc5C4)CC[C@@H]32)cc1	·	·	·	·	6	·	·	·	·
COCCNC(=S)N1CCc2cc(OC)c(OC)cc2C1COc1ccc(C(C)C)cc1 (configuration not stated)	-17	-2	6.8*	17	-6	115	0	112	0
COc1ccccc1NC(=O)N1CC[C@@H]2[C@H]1c1cc(C#Cc3ccc(F)cc3)ccc1N(C)[C@@H]2CO	·	·	·	·	-12	·	·	·	·
COc1ccc(S(=O)(=O)N[C@@H]2CC[C@@H](CC(=O)O)O[C@@H]2CO)cc1	·	·	·	·	-6	·	·	·	·
CCCNC(=O)Nc1ccc2c(c1)C(=O)N(C)[C@@H]1CC[C@H](CC(=O)O)O[C@@H]1CO2	·	·	·	·	-5	·	·	·	·
COC(=O)c1cccc(-n2nnnc2SCC(=O)Nc2nc3c(s2)CCCC3)c1	-4	·	1.5*	4	·	79	0	93	0
CCc1c(C)nc2c(OC)cccc2c1SCCC(=O)O	-6	·	10*	6	·	112	0	112	0
N#C[C@H]1[C@@H](c2ccccc2C2=CCCC2)[C@@H](CO)N1C(=O)C1CCC1	·	·	·	·	-2	·	·	·	·
Cc1c(CCOC(=O)C23CC4CC(CC(C)(C4)C2)C3)sc[n+]1Cc1ccccc1	-9	-9	1.2*	9	·	114	1	+	0
